Measurements from ChEMBL document CHEMBL1138224, “Design, synthesis, and biological evaluation of peptidomimetic inhibitors of factor XIa as novel anticoagulants” (J Med Chem, 2006).

Columns and labels:
Coagulation factor XI = Coagulation factor XI (Homo sapiens, UniProt P03951); experiment: Inhibition of factor 11a
Coagulation factor X = Coagulation factor X (Homo sapiens, UniProt P00742); experiment: Inhibition of factor 10a
Prothrombin = Prothrombin (Homo sapiens, UniProt P00734); experiment: Inhibition of thrombin
Homo sapiens = species on record: Homo sapiens; experiment: Selectivity for factor 11a over factor 10a
Procedure, shortened: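 Fold selectivity compared IC50s against factor XIa and factor Xa, both in Tris-HCl/NaCl/Tween 20 buffer at pH 7.4. FXIa: Glp-Pro-Arg-AMC, 50 nM enzyme, 50 µM substrate, 15-30 min at 30 °C. FXa: H-Pro-Phe-Arg-AMC at twice those concentrations, 60 min.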

Plasma [1] = experiment: Anticoagulant activity in human plasma measured by activated […] time; type: functional
Procedure, shortened: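 Activated partial thromboplastin time in human plasma. Plasma was incubated with compound for 2 min. aPTT reagent was added and incubated 3 min. Prewarmed 30 mM CaCl2 was added and clotting was read up to 300 s. The concentration doubling clotting time was taken from the dose-response curve.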

Plasma [2] = experiment: Anticoagulant activity in human plasma measured by prothrombin time; type: functional
Procedure, shortened: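 Human plasma with compound prewarmed 3 min at 37 °C, then prewarmed thromboplastin reagent containing calcium added; clotting read over 300 s. Concentration doubling clotting time (2× PT) derived from dose-response curve.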

Coagulation factor VII = biological target: T1, Coagulation factor VII (Homo sapiens, UniProt P08709); experiment: Inhibition of factor 7a
T1 sequence (P08709 whole entry): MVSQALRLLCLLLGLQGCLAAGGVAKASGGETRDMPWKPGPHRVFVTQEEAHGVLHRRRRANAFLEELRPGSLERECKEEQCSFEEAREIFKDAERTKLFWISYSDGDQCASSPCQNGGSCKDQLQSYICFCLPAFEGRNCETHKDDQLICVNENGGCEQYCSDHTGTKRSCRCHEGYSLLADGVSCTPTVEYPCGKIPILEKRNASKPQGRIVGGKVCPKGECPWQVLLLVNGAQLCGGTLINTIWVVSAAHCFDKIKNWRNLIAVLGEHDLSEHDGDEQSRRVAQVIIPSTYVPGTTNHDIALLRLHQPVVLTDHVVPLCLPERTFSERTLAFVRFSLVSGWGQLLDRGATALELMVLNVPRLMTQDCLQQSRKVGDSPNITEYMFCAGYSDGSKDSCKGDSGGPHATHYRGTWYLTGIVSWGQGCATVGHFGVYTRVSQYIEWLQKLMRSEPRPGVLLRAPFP

Plasma kallikrein = Plasma kallikrein (Homo sapiens, UniProt P03952); experiment: Inhibition of plasma kallikrein; type: cell-free
Plasma kallikrein, sequence (P03952 20-390 limits assumed): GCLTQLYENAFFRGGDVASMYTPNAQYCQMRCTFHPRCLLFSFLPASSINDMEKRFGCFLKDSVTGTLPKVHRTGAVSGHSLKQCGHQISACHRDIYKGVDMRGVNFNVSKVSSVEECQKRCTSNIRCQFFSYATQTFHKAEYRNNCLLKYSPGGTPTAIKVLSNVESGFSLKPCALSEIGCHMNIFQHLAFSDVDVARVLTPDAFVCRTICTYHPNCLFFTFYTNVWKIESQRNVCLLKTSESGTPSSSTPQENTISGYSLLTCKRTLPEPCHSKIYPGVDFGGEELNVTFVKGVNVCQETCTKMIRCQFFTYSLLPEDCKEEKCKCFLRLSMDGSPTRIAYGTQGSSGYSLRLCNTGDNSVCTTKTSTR
Plasma kallikrein, sequence (P03952 391-638 limits assumed): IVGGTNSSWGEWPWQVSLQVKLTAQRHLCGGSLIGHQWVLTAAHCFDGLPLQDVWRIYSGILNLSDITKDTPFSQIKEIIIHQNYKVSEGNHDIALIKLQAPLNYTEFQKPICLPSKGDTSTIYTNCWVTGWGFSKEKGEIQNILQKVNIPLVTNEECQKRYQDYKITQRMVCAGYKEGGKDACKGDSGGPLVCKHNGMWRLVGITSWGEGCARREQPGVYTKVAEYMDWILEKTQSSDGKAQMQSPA

[3] = biological target: Vitamin K-dependent protein C (Homo sapiens, UniProt P04070); experiment: Inhibition of activated protein C
Vitamin K-dependent protein C, sequence (P04070 43-197 limits assumed): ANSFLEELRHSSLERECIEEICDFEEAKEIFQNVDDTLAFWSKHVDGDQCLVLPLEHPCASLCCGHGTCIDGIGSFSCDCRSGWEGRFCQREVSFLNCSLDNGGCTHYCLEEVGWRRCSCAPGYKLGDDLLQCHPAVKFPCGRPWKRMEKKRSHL
Vitamin K-dependent protein C, sequence (P04070 212-461 limits assumed): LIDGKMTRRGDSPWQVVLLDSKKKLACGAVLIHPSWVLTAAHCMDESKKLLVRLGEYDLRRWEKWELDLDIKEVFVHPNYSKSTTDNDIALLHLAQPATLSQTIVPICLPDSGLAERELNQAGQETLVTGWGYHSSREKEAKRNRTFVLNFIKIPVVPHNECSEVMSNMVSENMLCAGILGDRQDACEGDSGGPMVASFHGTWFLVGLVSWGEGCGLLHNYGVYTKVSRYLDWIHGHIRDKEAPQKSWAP

[4] = Half life in iv dosed rat; type: ADME, organism-based; details: in vivo
[5] = Clearance in iv dosed rat; type: ADME, organism-based; details: in vivo
[6] = Volume of distribution in iv dosed rat; type: ADME, organism-based; details: in vivo, read-out: Vdss

Coagulation factor X, sequence (P00742 41-179 limits assumed): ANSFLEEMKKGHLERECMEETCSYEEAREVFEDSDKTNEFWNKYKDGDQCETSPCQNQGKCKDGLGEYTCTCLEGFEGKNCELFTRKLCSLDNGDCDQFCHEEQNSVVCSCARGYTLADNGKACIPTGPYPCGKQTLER
Coagulation factor X, sequence (P00742 235-488 limits assumed): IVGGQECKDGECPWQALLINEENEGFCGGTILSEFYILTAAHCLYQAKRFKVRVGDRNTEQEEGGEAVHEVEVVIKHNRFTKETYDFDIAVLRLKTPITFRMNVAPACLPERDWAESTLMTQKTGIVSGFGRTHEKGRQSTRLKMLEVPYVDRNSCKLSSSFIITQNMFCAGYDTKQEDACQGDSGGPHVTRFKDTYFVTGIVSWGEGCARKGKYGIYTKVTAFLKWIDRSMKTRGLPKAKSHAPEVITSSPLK
Coagulation factor XI, sequence (P03951 19-387 limits assumed): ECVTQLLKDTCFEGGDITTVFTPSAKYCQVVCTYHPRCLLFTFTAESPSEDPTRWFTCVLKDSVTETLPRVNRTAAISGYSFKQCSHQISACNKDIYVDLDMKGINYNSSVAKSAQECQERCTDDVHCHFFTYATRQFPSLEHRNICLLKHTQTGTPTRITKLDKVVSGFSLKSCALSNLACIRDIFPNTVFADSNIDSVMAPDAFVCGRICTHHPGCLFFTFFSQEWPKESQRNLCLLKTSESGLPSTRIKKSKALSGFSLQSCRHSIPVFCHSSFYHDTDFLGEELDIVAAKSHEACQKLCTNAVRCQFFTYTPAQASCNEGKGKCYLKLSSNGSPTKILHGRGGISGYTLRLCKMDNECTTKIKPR
Coagulation factor XI, sequence (P03951 388-625 limits assumed): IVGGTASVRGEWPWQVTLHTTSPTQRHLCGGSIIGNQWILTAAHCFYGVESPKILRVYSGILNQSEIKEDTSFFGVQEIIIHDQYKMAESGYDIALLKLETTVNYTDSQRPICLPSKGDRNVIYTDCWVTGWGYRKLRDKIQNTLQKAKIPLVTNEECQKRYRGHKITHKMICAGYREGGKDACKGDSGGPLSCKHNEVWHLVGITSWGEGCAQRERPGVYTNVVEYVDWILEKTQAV

Compound	IC50 (Coagulation factor XI) [nM]	IC50 (Coagulation factor X) [µM]	IC50 (Prothrombin) [nM]	further results
CC(C)[C@H](NC(=O)[C@H](Cc1ccccc1)NNC(=O)Cc1ccco1)C(=O)N[C@@H](CCCNC(=N)N)C(=O)c1nccs1	2600	–	–	–
CC(C)C[C@H](NC(=O)NCc1ccc(F)cc1)C(=O)N[C@H](C(=O)N[C@@H](CCCNC(=N)N)C(=O)c1nccs1)C(C)C	114	> 20	3100	–
CC(C)C[C@H](NC(=O)OCc1ccccc1)C(=O)N[C@H](C(=O)N[C@@H](CCCN=C(N)N)C(=O)c1nccs1)C(C)C	356	–	–	–
CC(C)C[C@H](NC(=O)NCc1ccc(Cl)c(Cl)c1)C(=O)N[C@@H](Cc1ccc(O)cc1)C(=O)N[C@@H](CCCNC(=N)N)C(=O)c1nccs1	200	1.7	1000	–
CC(C)C[C@H](NC(=O)NCc1ccc(Cl)c(Cl)c1)C(=O)N[C@H](C(=O)N[C@@H](CCCNC(=N)N)C(=O)c1nccs1)C1CCCCC1	340	> 200	7700	–
CC(C)C[C@H](NC(=O)NCc1ccc(Cl)c(Cl)c1)C(=O)N[C@@H](Cc1ccccc1)C(=O)N[C@@H](CCCN=C(N)N)C(=O)c1nccs1	710	8.5	27000	–
CC(C)[C@H](NC(=O)[C@H](Cc1ccccc1)NNC(=O)NCc1ccc(F)cc1)C(=O)N[C@@H](CCCNC(=N)N)C(=O)c1nccs1	160	–	4300	–

Stronger by IC50 (Coagulation factor XI), values ahead:

IC50 (Coagulation factor XI) [nM]	IC50 (Coagulation factor X) [µM]	IC50 (Prothrombin) [nM]	Compound	further results
90	14.2	6700	CC(C)[C@H](NC(=O)[C@H](Cc1ccccc1)NNC(=O)NCc1ccc(Cl)c(Cl)c1)C(=O)N[C@@H](CCCNC(=N)N)C(=O)c1nccs1	–
76	85	2600	CCC(C)[C@H](NC(=O)[C@H](CC(C)C)NC(=O)NCc1ccc(Cl)c(Cl)c1)C(=O)N[C@@H](CCCN=C(N)N)C(=O)c1nccs1 (stereo partly drawn)	–
63	> 20	876	CC(C)C[C@H](NC(=O)NCc1ccc(Cl)c(Cl)c1)C(=O)N[C@H](C(=O)N[C@@H](CCCN=C(N)N)C(=O)c1nccs1)C(C)C	–
45	13	386	CC(C)C[C@H](NC(=O)NCc1ccc(Cl)cc1Cl)C(=O)N[C@H](C(=O)N[C@@H](CCCN=C(N)N)C(=O)c1nccs1)C(C)C	–
29	2.1	710	CC(C)[C@H](NC(=O)[C@H](Cc1c[nH]c2ccccc12)NC(=O)N[C@H](C)c1ccc(Br)cc1)C(=O)N[C@@H](CCCNC(=N)N)C(=O)c1nccs1	–
28	–	523	CC(C)[C@H](NC(=O)[C@H](Cc1cccnc1)NC(=O)N[C@H](C)c1ccc(F)cc1)C(=O)N[C@@H](CCCN=C(N)N)C(=O)c1nccs1	–
12	1.4	1400	CC(C)[C@H](NC(=O)[C@H](Cc1cccnc1)NC(=O)N[C@H](C)c1ccc(Br)cc1)C(=O)N[C@@H](CCCNC(=N)N)C(=O)c1nccs1	Selectivity ratio (Homo sapiens): 200; 2aPTT (Plasma [1]): 2.4 µM; 2PT (Plasma [2]): 31 µM
10	2.7	976	CC(C)[C@H](NC(=O)[C@@H](NC(=O)N[C@H](C)c1ccc(Br)cc1)C1CCCCC1)C(=O)N[C@@H](CCCNC(=N)N)C(=O)c1nccs1	2aPTT (Plasma [1]): 15.4 µM; 2PT (Plasma [2]): 178.6 µM
6	1.6	2040	CC(C)[C@H](NC(=O)[C@H](Cc1ccc(O)cc1)NC(=O)N[C@H](C)c1ccc(Br)cc1)C(=O)N[C@@H](CCCN=C(N)N)C(=O)c1nccs1	IC50 (Coagulation factor VII): 38 µM; IC50 (Plasma kallikrein): 10 nM; IC50 [3]: 20.7 µM; half-life [4]: 45 min; clearance [5]: 32 mL/min/kg; Vd [6]: 0.236 L/kg
